# Source: paper PMC11245987 (Computational and Structural Biotechnology Journal, 2024)
# pIC50: −log10 of the molar value.
# Tests used:
# CTSL [1] = molecular target: T1, CTSL (Homo sapiens, UniProt P07711); assay: CTSL activity test, cell-free system; format: biochemical; conditions: for inhibition at 100 µM: read-out: inhibition of CTSL
# CTSL [2] = molecular target: T1, CTSL; assay: Enzyme kinetics of CTSL; format: biochemical; conditions: for inhibition mechanism: 6.25 µM to 100 µM, both Km and Vmax decreased
# Summary of the method: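 A standard-curve conversion factor turned signal into velocity. Values were corrected by subtracting the […] and fitted to Michaelis-Menten. Lineweaver–Burk plots gave the inhibition mechanism. Mean ± SEM.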
# T1 sequence (P07711 114-288 limits assumed): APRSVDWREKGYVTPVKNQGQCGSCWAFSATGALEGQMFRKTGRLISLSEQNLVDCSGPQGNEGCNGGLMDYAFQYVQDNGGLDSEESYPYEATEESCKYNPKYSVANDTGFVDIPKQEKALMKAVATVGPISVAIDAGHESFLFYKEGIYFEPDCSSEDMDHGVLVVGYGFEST
# T1 sequence (P07711 292-333 limits assumed): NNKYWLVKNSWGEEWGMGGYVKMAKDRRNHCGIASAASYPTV
compound,measurement,setting,value
COc1cc(O)cc(O)c1C(=O)/C=C/c1ccccc1 [(E)-Cardamonin],inhibition at 100 µM,CTSL [1],> 90%
O=C(N[C@H](COC(=O)[C@H](Cc1ccccc1)NC(=O)c1ccccc1)Cc1ccccc1)c1ccccc1 [Asperphenamate],inhibition at 100 µM,CTSL [1],> 90%
CC1(C)CCC2=C(O1)c1ccccc1C(=O)C2=O [Beta-Lapachone],inhibition mechanism,CTSL [2],uncompetitive inhibition mechanism
same,Vmax,CTSL [2]; inhibitor 6.25 μM,194.8 ± 9.2 Rlu/min
same,Vmax,CTSL [2]; inhibitor 12.5 μM,181.3 ± 32.9 Rlu/min
same,Vmax,CTSL [2]; inhibitor 25 μM,136.9 ± 27.6 Rlu/min
same,Vmax,CTSL [2]; inhibitor 50 μM,103.1 ± 2.2 Rlu/min
same,Vmax,CTSL [2]; inhibitor 100 μM,39.9 ± 0.2 Rlu/min
same,pIC50,CTSL [1],5.02
same,inhibition at 100 µM,CTSL [1],> 90%
Cc1c(O)c(C)c2c(c1O)C(=O)C[C@@H](c1ccc(O)cc1)O2 [Farrerol],inhibition at 100 µM,CTSL [1],> 90%
COc1cc(O)c(C(=O)/C=C/c2ccccc2)c(OC)c1 [Flavokawain B],inhibition at 100 µM,CTSL [1],> 90%
O=C(/C=C/c1ccc(O)cc1)c1c(O)cc(O)cc1O [Naringenin chalcone],inhibition at 100 µM,CTSL [1],> 90%
O=CCc1ccccc1 [Phenylacetaldehyde],inhibition at 100 µM,CTSL [1],> 90%
CC1=CC(=O)c2c(O)cccc2C1=O [Plumbagin],inhibition mechanism,CTSL [2],uncompetitive inhibition mechanism
same,Vmax,CTSL [2]; inhibitor 6.25 μM,321.7 ± 13.9 Rlu/min
same,Vmax,CTSL [2]; inhibitor 12.5 μM,277.5 ± 15.6 Rlu/min
same,Vmax,CTSL [2]; inhibitor 25 μM,270.5 ± 11.2 Rlu/min
same,Vmax,CTSL [2]; inhibitor 50 μM,216.8 ± 20.5 Rlu/min
same,Vmax,CTSL [2]; inhibitor 100 μM,12.3 ± 2.4 Rlu/min
same,pIC50,CTSL [1],4.50
same,inhibition at 100 µM,CTSL [1],> 90%
